The record followed here is ChEMBL document CHEMBL5712090, “Therapeutic targeting of p300/CBP HAT domain for the treatment of NUT midline carcinoma” (Oncogene, 2020).

One may read the IC50 as the point on the concentration scale where inhibition reaches its midpoint.

Active and inactive are the calls of the source. No cut-off for these calls is given here.

Assay [1] concerns HCC2429. The assay is described as follows: Inhibition of p300/CBP in human HCC2429 cells assessed as H3K27ac protein acetylation at MYC promoter and TP63 enhancer region with 1 microM for 3 days by ChIP analysis. Format: cell-based. Conditions: time 3.0 day. An outline of the steps: (§1)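 HCC2429 cells held 3 days at 1 µM or DMSO. Chromatin precipitated with H3K27ac, NUT or normal rabbit IgG antibodies. MYC promoter and TP63 enhancer quantified by qPCR as fold enrichment over IgG. Mean ± SEM, four independent experiments.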

The test system of assay [2] is HCC2429. Description: Induction of apoptosis in human HCC2429 cells assessed as cleaved caspase-3 expression at 250 nM incubated for 72 hrs in presence of JQ1 by immunoblot analysis. The format is functional, cell-based. The method in brief: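 HCC2429 cells treated 72 h with 250 nM alone, 50 nM JQ1 alone, or both combined. Cleaved caspase-3 detected by immunoblot.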
For orientation: Immunoblotting shows a protein as a band on a membrane.

Assay [3] deals with HCC2429. The assay is described as follows: Downregulation of TP63 mRNA level in human HCC2429 cells for 48 hrs treatment by qRT-PCR analysis. The format is functional, cell-based. The method in brief:
(§2)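 HCC2429 cells treated at indicated concentrations for 48 h. MYC, CCAT1 and TP63 mRNA measured by quantitative RT-PCR.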
In general terms: Quantitative PCR measures a nucleic acid by following its amplification.

Assay [4] relates to HCC2429. The assay is described as follows: Downregulation of MYC protein level in human HCC2429 cells for 48 hrs treatment by qRT-PCR analysis. Conditions: in the assay text read “immunoblot analysis” for “qRT-PCR analysis”. The format is functional, cell-based. The method in brief:
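HCC2429 cells treated at indicated concentrations for 48 h. MYC and H3K27ac protein assessed by immunoblot.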

Assay [5] concerns HCC2429. The assay is described as follows: Induction of squamous differentiation in human HCC2429 cells assessed as accumulation of pan-keratin in cytoplasm at 0.5 microM for 5 days by immunofluorescence staining method. The format is functional, cell-based. Conditions: time 5.0 day. The method in brief:
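HCC2429 cells exposed 5 days to 0.5 µM. Cytokeratin detected by immunofluorescence.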

In assay [6] the test system is HCC2429. The assay is described as follows: Induction of cell differentiation in human HCC2429 cells assessed as increase in involucrin-protein level at 0.5 microM for 5 days by immunoblot analysis.
Assay [7] concerns TC-797. Description: Induction of squamous differentiation in human TC-797 cells assessed as change in cell phenotype at 0.5 microM for 5 days by immunofluorescence staining method. The format is functional, cell-based. The following applies: time 5.0 day.
For assay [8], the system named is HCC2429. The assay is described as follows: Inhibition of p300/CBP in human HCC2429 cells assessed as H3K27ac protein acetylation at 1 microM for 3 days by immunofluorescence analysis. The format is cell-based. The following applies: time 3.0 day. The method in brief: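 HCC2429 cells treated 3 days with 1 µM or DMSO. H3K27ac, BRD4-NUT and wild-type BRD4 imaged by immunofluorescence.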

The subject of assay [9] is HCC2429. The assay is described as follows: Induction of cell differentiation in human HCC2429 cells assessed as increase in c-fos mRNA level at 0.5 microM for 5 days by qRT-PCR analysis.
Assay [10] has as its system HCC2429. Description: Induction of squamous differentiation in human HCC2429 cells assessed as flattening of cells at 0.5 microM for 5 days by immunofluorescence staining method. The following applies: time 5.0 day. The format is functional, cell-based.
Assay [11] has as its system HCC2429. Description: Inhibition of colony formation in human HCC2429 cells assessed as inhibition in colony formation at 250 nM incubated for 72 hrs in presence of JQ1 by crystal violet staining based assay. The format is functional, cell-based. An outline of the steps: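 HCC2429 cells incubated 72 h with 250 nM, 50 nM JQ1, or both. Colony formation then scored.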

Assay [12] has as its system HCC2429. Description: Downregulation of MYC mRNA level in human HCC2429 cells for 48 hrs treatment by qRT-PCR analysis. Format: functional, cell-based. An outline of the steps: as §2
Assay [13] relates to HCC2429. The assay is described as follows: Induction of cell differentiation in human HCC2429 cells assessed as c-fos mRNA level at 250 nM for 5 days in presence of JQ1 by qRT-PCR analysis. The format is functional, cell-based. Conditions: time 5.0 day. An outline of the steps: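 HCC2429 cells given 250 nM, 50 nM JQ1, or the combination for 5 days. KRT10, KRT14, TGM1 and c-fos mRNA by qRT-PCR. Mean ± SEM of three independent experiments.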

The test system of assay [14] is HCC2429. The assay is described as follows: Antiproliferative activity against human HCC2429 cells for 72 hrs incubation measured by Celltiter Glo Cell Viability assay. Format: functional, cell-based. The following applies: HCC2429, 72 h. The method in brief: (§3)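 Cells exposed to inhibitor over 10 nM–25 µM for 72 h; viability read by CellTiter Glo luminescence. IC50 taken from dose-response curve fit. Mean ± SD of three technical replicates.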

The nature of assay [15]: Antiproliferative activity against human 00-143 cells for 72 hrs incubation measured by Celltiter Glo Cell Viability assay. Format: functional, cell-based. The following applies: 00-143, 72 h. An outline of the steps:
as §3
For orientation: In ATP-based viability assays light output follows the ATP content of the culture.

The subject of assay [16] is HCC2429. The assay is described as follows: Inhibition of p300/CBP in human HCC2429 cells assessed as BRD4-NUT level at MYC promoter and TP63 enhancer region with 1 microM for 3 days by ChIP analysis. The format is cell-based. Conditions: time 3.0 day. An outline of the steps: as §1
Assay [17] deals with HCC2429. Description: Downregulation of CCAT1 mRNA level in human HCC2429 cells for 48 hrs treatment by qRT-PCR analysis. Format: functional, cell-based. The method in brief:
as §2

Assay [18] deals with Ty-82. The assay is described as follows: Antiproliferative activity against human Ty-82 cells for 72 hrs incubation measured by Celltiter Glo Cell Viability assay. The format is functional, cell-based. Conditions: TY82, 72 h. The method in brief:
as §3

The test system of assay [19] is HCC2429. The assay is described as follows: Induction of apoptosis in human HCC2429 cells assessed as cleaved caspase-3 expression at 0.5 microM incubated for 72 hrs by immunoblot analysis. The format is functional, cell-based. An outline of the steps:
(§4)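 HCC2429 cells given 0.5 or 1 µM for 24, 48 and 72 h. Cleaved caspase-3 detected by immunoblot.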

Assay [20] deals with PER-403. The assay is described as follows: Induction of squamous differentiation in human PER-403 cells assessed as change in cell phenotype at 0.5 microM for 5 days by immunofluorescence staining method. Format: functional, cell-based. Conditions: time 5.0 day.
The test system of assay [21] is HCC2429. The assay is described as follows: Induction of cell cycle arrest in human HCC2429 cells assessed as G1 cell cycle arrest at 0.5 microM incubated for 24 hrs by flow cytometry analysis. Format: functional, cell-based. An outline of the steps: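 HCC2429 cells exposed to 0.5 or 1 µM for 24, 48 and 72 h, then analysed by flow cytometry. Mean ± SEM, three independent experiments.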

Assay [22] deals with HCC2429. Description: Induction of apoptosis in human HCC2429 cells assessed as cleaved caspase-3 expression at 0.5 microM incubated for 48 hrs by immunoblot analysis. The format is functional, cell-based. An outline of the steps: as §4

As for `CNC(=O)Nc1ccc2c(c1)CC[C@@]21OC(=O)N(CC(=O)N(Cc2ccc(F)cc2)[C@@H](C)C(F)(F)F)C1=O` [A-485], the inhibition result in assay [1], in [8], in assay [11] and in [16] was “Active” throughout. In addition, the result in assay [2], in assay [3], in [4], in assay [5], in assay [6] and in assay [7] was Active. Besides, the outcome in assay [9], in assay [10], in assay [12], in assay [13], in assay [17] and in assay [19] was Active. The result in assay [20], in [21] and in assay [22] was Active. In addition, the figures for the IC50 in assay [14], in assay [15] and in [18] were 750 nM, 980 nM and 210 nM, respectively.
